# Assay outcomes (PubChem)
# ASAP1 GAP inh = inhibitors of human ASAP1 ArfGAP activity, primary screen, biochemical, fluorescence polarization. Arf-GAP with SH3 domain, ANK repeat and PH domain-containing protein 1 (Homo sapiens), …. ASAP1-stimulated ARF1 GTP hydrolysis, GDP FP detection. inhibition, % at 16.5 µM. actives 0.19% (n = 360,000). AID 624377, 2012; in the data active = inhibition above about 25%;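 also: 0% = vehicle with enzyme and substrate and 100% = no enzyme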
# Target sequence (Q9ULH1 325-724 limits assumed): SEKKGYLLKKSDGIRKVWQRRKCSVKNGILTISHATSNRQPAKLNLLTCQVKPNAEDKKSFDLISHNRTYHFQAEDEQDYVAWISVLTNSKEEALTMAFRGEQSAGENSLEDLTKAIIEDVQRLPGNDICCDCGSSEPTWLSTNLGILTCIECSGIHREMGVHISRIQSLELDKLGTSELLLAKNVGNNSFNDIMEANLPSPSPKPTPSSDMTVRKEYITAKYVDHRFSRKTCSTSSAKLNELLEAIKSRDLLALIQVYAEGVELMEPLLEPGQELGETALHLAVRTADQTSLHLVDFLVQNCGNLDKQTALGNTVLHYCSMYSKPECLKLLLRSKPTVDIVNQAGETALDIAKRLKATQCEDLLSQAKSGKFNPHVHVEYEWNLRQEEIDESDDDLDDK
# ARFGAP1 inhibitor = inhibitors of rat ARFGAP1 GAP activity, primary screen, biochemical, fluorescence polarization, GDP tracer; Arfgap1-stimulated ARF1 GTP hydrolysis, GDP FP detection; AID 651572, 2012; actives 0.26% (n = 360,000); inhibition, % at 16.5 µM; ADP-ribosylation factor GTPase-activating protein 1 (Rattus norvegicus), Q62848;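 active = inhibition above a per-plate limit, mean inhibition of low control wells plus 3 SD, cut at about 25% in these data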;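 also: 0% = DMSO wells with enzyme and 100% = wells lacking Arfgap1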
# Target sequence (Q62848 1-136 limits assumed): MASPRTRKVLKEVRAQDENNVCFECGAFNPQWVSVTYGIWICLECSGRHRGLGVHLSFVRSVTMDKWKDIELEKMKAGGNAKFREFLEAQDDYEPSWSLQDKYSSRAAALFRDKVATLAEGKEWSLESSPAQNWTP
#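 Material – truncated rat Arfgap1 GAP domain · Buffer or medium – HEPES-based buffer, pH 7.5 · Reagent – human ARF1(Δ1-17)-GTP substrate · Dosing – 16.5 µM single point, 1.26% DMSO · Schedule – GTP hydrolysis reaction 2 h at 25 °C · Technique – GDP detection by fluorescence polarization · Benchmarks – No-Arfgap1 wells (100%) versus DMSO full-reaction wells (0%) · Repeats – single replicate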
# H9c2 protect = cardioprotection against H2O2-induced cell death, primary screen, uHTS, H9c2 cells, ATPLite luminescence | actives 0.63% (n = 360,000) | H9c2 cardiomyocytes, H2O2 injury protection, 2 h | protection from H2O2 cell death, % at 20 µM;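 active = compounds giving at least 50% protection of heart cells from peroxide-induced death in the single-dose screen, raw or plate-pattern-corrected value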;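 also: 0% = DMSO wells with peroxide and 100% = DMSO wells without peroxide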
# Neddylation inh = inhibitors of cullin neddylation, primary screen, biochemical, TR-FRET, uHTS, NAE and Ubc12; NEDD8-conjugating enzyme Ubc12 (Homo sapiens) + NEDD8-activating enzyme E1 regulatory …; actives 0.58% (n = 360,000); inhibition, % at 25 µM; in the data active = inhibition above about 36%
# Neddyl inh conf = blockade of NEDD8 conjugation to cullin – biochemical, TR-FRET, single concentration, confirmation | shares compounds with Neddylation inh | TR-FRET cullin neddylation biochemical assay | calls only at 25 µM | actives 13% (n = 1,800) | AID 652217, 2013; in the data active = inhibition above about 40%;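 also: neddylation substrate is the cullin 1 ring ligase complex with SKP2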
# Starred values were filed as active, the others as inactive; i = inactive; nt = not tested or not shown; + = active, no number; ! = a repeat was not active. Compounds with a hit are over-represented: about 1.6% of the library has one in this group of screens.
SMILES,ASAP1 GAP inh,ARFGAP1 inhibitor,H9c2 protect,Neddylation inh,Neddyl inh conf
COCCNc1nc2ccccc2nc1NS(=O)(=O)c1ccc(C)cc1C,-11,12,1,38*,+
CCOc1ccc(C2NC(=O)c3ccccc3O2)cc1OCC (stereo not drawn),-2,2,11,41*,i
Nc1cccc(-c2ccc(CO)o2)c1,-2,16,3,42*,i
O=C(O)c1ccc(CN2C[C@@H](CO)O[C@@H](n3cnc4c(NCc5ccc(F)cc5)ncnc43)C2)cc1,3,9,-1,-2,nt
Cn1c(=O)c(-c2ccccc2)nc2ccccc21,-6,1,17,58*,+
Cc1ccc(NC(=O)C2CCN(S(=O)(=O)c3cccs3)CC2)cc1,3,-4,-3,0,nt
COc1ccccc1CNC(=O)C1CCCN1S(=O)(=O)c1ccc2c(c1)C(C)(C)C(=O)N2C (stereo not drawn),3,0,5,-5,nt
O=C1NC(=O)c2c(NC(=O)C3CCCO3)cccc21 (stereo not drawn),7,-1,10,29,nt
COc1ccc(C=NNC(=O)c2ccccc2OCc2ccc(F)cc2)c(OC)c1,-12,-2,15,42*,i
c1ccc2c(c1)c1c(c3ccccc32)CN2CCCC2C1 (stereo not drawn),-12,-19,1,43*,i
CCOC(=O)N[C@H](C(=O)N1CCC[C@H]1C(=O)NC1CCCC1)c1ccccc1,-5,7,nt,nt,nt
O=C1NC(c2ccc3c(c2)OCO3)Oc2ccccc21 (stereo not drawn),-15,-6,12,42*,i
COc1cc(Br)cc(/C=N/NC(=O)Cc2ccccc2)c1O,4,11,45,65*,i
CCOC(=O)c1sc(-c2cccs2)nc1C,-10,-6,-7,46*,i
Cc1cc2nc(NC(=O)C3(C)CCCN(C(C)C)C3)[nH]c2cc1C (stereo not drawn),-12,1,12,17,nt
NS(=O)(=O)c1cccc(Nc2nc3ccccc3nc2NS(=O)(=O)c2ccc(Cl)cc2)c1,2,17,-5,39*,+
Cc1c2ccncc2cc2c1[nH]c1ccccc12,-12,2,-10,nt,nt
CCCCC[n+]1ccn(-c2nc3ccccc3nc2[N-]S(=O)(=O)c2ccccc2)c1,-9,-5,5,32,nt
COc1ccc2cc3cc(C(=O)NCCCN4CCc5ccccc5C4)sc3nc2c1,-16,3,2,47*,+
COc1cc(C(=O)Oc2ccccc2/C=N/NC(=O)c2ccc(Cl)cc2)cc(OC)c1OC,19,13,33,3,nt
O=C(O)c1cc(N2CCCCC2)nc2ccccc12,3,0,1,42*,+
Cc1[nH]c2ccccc2c1/C=N/NC(=O)c1cccc(S(=O)(=O)Nc2ccccc2Cl)c1,5,-4,8,44*,i
COc1ccc(NC(=O)Nc2nnc(-c3ccccc3F)s2)cc1,-1,12,7,-2,nt
CC(=O)Nc1ccc(-c2csc(NC(=O)Cc3ccccc3F)n2)cc1,10,3,10,-2,nt
Cc1ccc2nsnc2c1S(=O)(=O)N(Cc1ccco1)Cc1cc2cccc(C)c2[nH]c1=O,nt,nt,73*,-117,nt
SMILES,ASAP1 GAP inh,ARFGAP1 inhibitor,H9c2 protect,Neddylation inh,Neddyl inh conf
COc1cccc(C(C)(O)c2nc(-c3cc(F)cc(F)c3)cs2)c1 (stereo not drawn),11,2,-8,-8,nt
COc1ccc(/C=N\NC(=O)c2ccccc2)cc1COc1ccc(F)cc1,13,2,34,13,nt
COC(=O)Cc1nnn2c1[C@H](C)[C@H](C(C)(C)C)OCC2,-4,-3,nt,nt,nt
C[C@H]1CN([C@@H](C)CO)C(=O)CCCn2cc(nn2)CO[C@@H]1CN(C)S(=O)(=O)c1ccc(F)cc1,2,16,nt,nt,nt
CC(=O)Nc1ccc(C(=O)N2CCCC(c3cc(C(=O)Nc4ccccc4)no3)C2)cc1 (stereo not drawn),-16,5,1,0,nt
CCc1nc2ccc(C(=O)N3CCCCC3)cn2c1N(CCC(C)C)CCN(C)C,-4,3,6,8,nt
NC(=O)c1c(N)[nH]c(C(=O)c2ccccc2)c1-c1ccc(Cl)cc1Cl,9,0,nt,nt,nt
COc1ccc(C(C)(O)c2nc(-c3csc4ccccc34)cs2)cc1 (stereo not drawn),13,1,-16,-20,nt
CC1CCC(NC(=O)COC(=O)C2CC3CCCC(C2)C3=O)CC1 (stereo not drawn),-10,-2,2,10,nt
COc1ccc(C(=O)NNC(=O)Nc2ccc(Cl)cc2)cc1,-2,5,-6,0,nt
O=C(COc1ccccc1)Nc1ccc(-c2nnc(-c3ccco3)o2)cc1,4,5,11,39*,i
CCOC(=O)CN1CCCc2nc(C)c(C)cc21,-1,8,nt,nt,nt
CCC1CCCN1Cn1cnc2c([nH]c3ccccc32)c1=O (stereo not drawn),-2,10,-3,41*,i
Nc1cc(C(=O)O)ccc1Nc1ccccc1,-7,0,2,48*,nt
CCOC(=O)Cn1nc(-c2ccccc2)c2cnc3ccc(C)cc3c21,3,8,7,42*,i
COc1ccc2c(c1)c(C(=O)CNc1nc(C)cs1)c(C)n2C,-5,1,6,39*,i
Cc1cc(Cl)ccc1NC(=O)C(=O)N/N=C/c1ccc2c(c1)OCO2,4,0,-2,43*,i
C[C@@H]1CN([C@@H](C)CO)C(=O)c2cc(NC(=O)Nc3ccccc3)ccc2O[C@H]1CN(C)C(=O)Nc1cccc2ccccc12,nt,nt,90*,-5,nt
CCc1ccc2oc(-c3ccc(OC)cc3)cc(=Nc3cccc(C(=O)O)c3)c2c1,5,-12,-14,43*,i
O=c1c2cnn(-c3ccccc3)c2nc(-c2ccco2)n1-c1ccccc1,4,8,22,5,nt
CSc1nc2nccc(-c3ccc4c(c3)OCO4)n2n1,-10,-3,8,48*,i
CCCCNC(=O)C(NC(=O)Cc1cc(OC)cc(OC)c1)C(=O)c1ccccc1 (stereo not drawn),2,6,nt,9,nt
CCN1C(=O)N(C(C)=O)[C@@H]2C[C@H](C(=O)N3CCCC3)[C@H](C)[C@H](c3ccccc3)C[C@@H]21,-11,3,nt,nt,nt
C=CCOc1c(CNc2cccc(C(=O)O)c2)cccc1OCC,-3,-11,6,47*,i
Nc1nnc(-c2ccco2)s1,1,2,12,-11,nt
